Measurements: ChEMBL document CHEMBL2177064, “Discovery and optimization of a novel spiropyrrolidine inhibitor of β-secretase (BACE1) through fragment-based drug design” (J Med Chem, 2012)

Experiments:
[1] = Permeability from basal to apical side of RRCK cells at 2 uM; assay type: ADME, cell-based, Canis lupus familiaris, MDCKII-LE; settings: dog, MDCK; read-out: permeability
Procedure, shortened: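 Basal→apical transfer rate of test compound at 2 μM across contiguous RRCK cell monolayers, quantified by MS.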

[2] = Intrinsic clearance in human liver microsomes assessed per mg of protein; assay type: ADME, Microsome; settings: read-out: CLH
[3] = Permeability from apical to basal side of MDCK cells; assay type: ADME, cell-based, Canis lupus familiaris; settings: dog, read-out: permeability
Procedure, shortened: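 Test compound applied at 2 μM to contiguous cell monolayers. Apical-to-basal transfer rate quantified by mass spectrometry.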

Row | SMILES | Papp B→A at 2 µM [1] [×10⁻⁶ cm/s] | microsomal CLint [2] [µL/min/mg] | Papp A→B [3] [×10⁻⁶ cm/s]
1 | N#Cc1ccc(COC(=O)[C@H]2C[C@]3(CN2)C(=O)Nc2ccccc23)cc1 | 18.4 |  | 
2 | O=C1Nc2ccccc2[C@@]12CN[C@@H](CCCc1ccccc1)C2 | 11.4 | 91.3 | 
3 | O=C1Nc2ccccc2[C@]12CCNC2 |  |  | 12.2
4 | O=C1Nc2ccccc2[C@@]12CN[C@@H](CNCc1ccccc1)C2 | 13.5 | 76.7 | 
5 | CNC(=O)[C@H]1C[C@]2(CN1)C(=O)Nc1ccccc12 | 4.86 | 14.3 | 
6 | O=C(NCc1ccccc1)[C@H]1C[C@]2(CN1)C(=O)Nc1ccccc12 |  | 15 | 
7 | COC(=O)[C@H]1C[C@]2(CN1)C(=O)Nc1ccccc12 | 29.5 |  | 
8 | O=C(OC1CCOCC1)[C@H]1C[C@]2(CN1)C(=O)Nc1ccccc12 | 25 |  | 
9 | O=C(OC1CCS(=O)(=O)c2ccc(Br)cc21)[C@H]1C[C@]2(CN1)C(=O)Nc1ccccc12 (mixture of isomers) | 49.1 |  | 

The next lines start with results.

Row | Papp B→A at 2 µM [1] [×10⁻⁶ cm/s] | microsomal CLint [2] [µL/min/mg] | SMILES | Papp A→B [3] [×10⁻⁶ cm/s]
10 | 20.9 |  | COC(=O)N1CCC(OC(=O)[C@H]2C[C@]3(CN2)C(=O)Nc2ccccc23)CC1 | 
11 | 30.4 |  | O=C(OCc1ccccc1)[C@H]1C[C@]2(CN1)C(=O)Nc1ccccc12 | 
12 | 7.11 |  | O=C(OCc1ccc(Br)cc1)[C@H]1C[C@]2(CN1)C(=O)Nc1ccccc12 | 
13 | 10.2 |  | N#Cc1ccc(COC(=O)[C@H]2C[C@]3(CN2)C(=O)Nc2ccccc23)cc1Br | 
14 | 22.7 |  | N#CC1(OC(=O)[C@H]2C[C@]3(CN2)C(=O)Nc2ccccc23)CCCCC1 | 
15 | 23.9 | 24.7 | O=C1Nc2ccccc2[C@@]12CN[C@@H](COCc1ccccc1)C2 | 
16 |  | 94.8 | O=C1Nc2ccccc2[C@@]12CN[C@@H](CNCc1cccc(C(F)(F)F)c1)C2 | 
17 |  | < 8 | CN(C)C(=O)[C@H]1C[C@]2(CN1)C(=O)Nc1ccccc12 | 
18 | 2.92 | < 8 | CN(C(=O)[C@H]1C[C@]2(CN1)C(=O)Nc1ccccc12)C1CCOCC1 | 
19 | 29.6 | 16.6 | O=C1Nc2ccccc2[C@@]12CN[C@@H](c1ccccc1)C2 (racemic) | 
